From ChEMBL document CHEMBL1127461, “Synthesis of new acyclic pyrimidine nucleoside analogs as potential antiviral drugs” (J Med Chem, 1994)

What was measured:
Human alphaherpesvirus 1 [1] = assay: In Vitro antiviral activity against HSV-1 at 0.5 ug/mL concentration; format: functional
Procedure, shortened: (§1)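 Mouse embryo cell cultures infected with HSV-1 were exposed to compound at 0.05, 0.5, 5, 50 and 500 μg/mL for 3 days. Infected cultures were then inspected macro- and microscopically, and reduction or inhibition of virus-induced cell destruction was scored. Aciclovir, 5-ethyldeoxyuridine and PMEG served as reference drugs.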

Human alphaherpesvirus 1 [2] = assay: In Vitro antiviral activity against HSV-1 at 5 ug/mL concentration; format: functional; procedure, shortened: as §1
Human alphaherpesvirus 1 [3] = assay: In Vitro antiviral activity against HSV-1 at 50 ug/mL concentration; format: functional; procedure, shortened: as §1
Human alphaherpesvirus 1 [4] = assay: In Vitro antiviral activity against HSV-1 at 500 ug/mL concentration; format: functional; procedure, shortened: as §1
[5] = In Vitro cytotoxicity against HSV-1 at 5 ug/mL concentration; format: organism-based; conditions: human alphaherpesvirus 1, in vitro
Procedure, shortened: (§2)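 Uninfected mouse embryo cell cultures were exposed to compound at 0.05, 0.5, 5, 50 and 500 μg/mL for 3 days. Cultures were then examined macro- and microscopically, and growth inhibition or disruption of the cells was taken as cytotoxicity.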

[6] = In Vitro cytotoxicity […] at 50 ug/mL concentration; format: organism-based; procedure, shortened: as §2
[7] = In Vitro cytotoxicity […] at 500 ug/mL concentration; format: organism-based; procedure, shortened: as §2
Human alphaherpesvirus 1 [8] = assay: In Vitro antiviral activity against HSV-1 at 0.05 ug/mL concentration; format: functional; procedure, shortened: as §1

| Structure (SMILES) | inhibition at 0.5 µg/mL (Human alphaherpesvirus 1 [1]) [%] | inhibition at 5 µg/mL (Human alphaherpesvirus 1 [2]) [%] | inhibition at 50 µg/mL (Human alphaherpesvirus 1 [3]) [%] | inhibition at 500 µg/mL (Human alphaherpesvirus 1 [4]) [%] | inhibition at 5 ug/mL [5] [%] | inhibition at 50 ug/mL [6] [%] | inhibition at 500 ug/mL [7] [%] | inhibition at 0.05 µg/mL (Human alphaherpesvirus 1 [8]) [%] |
| --- | --- | --- | --- | --- | --- | --- | --- | --- |
| Nc1nc(O)c([N+](=O)[O-])c(NCCCCO)n1 | 0 | 0 | 0 | 0 | 0 | 0 | 100 | 0 |
| OCCCCNc1cc(O)nc(O)n1 | 0 | 0 | 0 | 0 | 0 | 0 | 25 | 0 |
| Nc1nc(O)c([N+](=O)[O-])c(NCCOCP(=O)(O)O)n1 | 0 | 0 | 0 | 0 | 0 | 0 | 0 | 0 |
| CCc1cn([C@H]2C[C@H](O)[C@@H](CO)O2)c(=O)[nH]c1=O [EDOXUDINE] | 25 | 100 | 100 | 100 | 0 | 0 | 0 | 0 |
| OCCCCNc1nc(O)nc(O)c1I | 0 | 0 | 0 | 0 | 0 | 100 | 100 | 0 |
| Nc1nc(Cl)cc(NCCCCO)n1 | 0 | 0 | 0 | 0 | 0 | 0 | 50 | 0 |
| O=[N+]([O-])c1c(O)nc(O)nc1NCCCCO | 0 | 0 | 0 | 0 | 0 | 0 | 0 | 0 |
| Nc1nc(O)cc(NCCCCO)n1 | 0 | 0 | 0 | 0 | 0 | 0 | 0 | 0 |
| Nc1nc(O)c(N)c(NCCOCP(=O)(O)O)n1 | 100 | 100 | – | – | – | – | 75 | 50 |
| Nc1nc(O)c2ncn(COCCP(=O)(O)O)c2n1 | 100 | – | – | – | – | – | – | 100 |
| Nc1nc2c(ncn2COCCO)c(=O)[nH]1 [ACYCLOVIR] | 100 | 100 | 100 | 100 | 0 | 0 | 0 | 100 |
